Measurements reported in ChEMBL document CHEMBL2346620, “Design, synthesis and antithrombotic evaluation of novel dabigatran prodrugs containing methyl ferulate” (Bioorg Med Chem Lett, 2013).
pIC50, pKi: −log10 of the molar value. Active and inactive are the calls of the source. The rule behind the calls is not given here.

Assays:
Platelet [1] = test: Inhibition of thrombin-induced rabbit platelet aggregation compound pre-incubated in rabbit liver microsomal suspension; type: functional, microsomes, Microsome; conditions: Oryctolagus cuniculus
How it was run: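 Each compound was first incubated in rabbit liver microsomal suspension, then tested in rabbit platelet aggregation induced by thrombin. IC50 is the concentration giving half-maximal inhibition of aggregation. Mean ± SD of six independent experiments.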

Platelet [2] = test: Inhibition of ADP-induced rabbit platelet aggregation compound pre-incubated in rabbit liver microsomal suspension; type: functional, microsomes, Microsome; conditions: Oryctolagus cuniculus
How it was run: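 Before the in vitro assay, prodrugs were incubated in rabbit liver microsomal suspension. Rabbit platelet aggregation was then induced with ADP. IC50 is the drug concentration giving half-maximal inhibition of aggregation. Mean ± SD from six independent experiments.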

Prothrombin = Prothrombin (Homo sapiens, UniProt P00734); test: Binding affinity to human thrombin
Rattus norvegicus = test: Antithrombotic activity in intragastrically dosed rat venous thrombosis model; type: functional; conditions: po
How it was run: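 Reyers rat venous thrombosis model with intragastric dosing over 0.1–20 mg/kg, and a vehicle-treated control group. Read-out is dry clot weight. Eight animals per group, mean ± SD. ED50 is taken from the dose–response curve of clot weight against log dose (μmol/kg).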

| SMILES | pIC50 (Platelet [1]) | further results |
| --- | --- | --- |
| COC(=O)/C=C/c1ccc(OC(=O)CCN(C(=O)c2ccc3c(c2)nc(CNc2ccc(/C(N)=N\C(=O)OC)cc2)n3C)c2ccccn2)c(OC)c1 | 6.08 | – |
| COc1cc(/C=C/C(=O)O)ccc1O [FERULATE] | – | pIC50 (Platelet [2]): 2.57 |
| CCCCCCOC(=O)NC(=N)c1ccc(NCc2nc3cc(C(=O)N(CCC(=O)OCC)c4ccccn4)ccc3n2C)cc1 [DABIGATRAN ETEXILATE] | 6.47 | pKi (Prothrombin): 8.35; ED50 (Rattus norvegicus): 7.8 µmol/kg; inhibition (Platelet [2]; Microsome): inactive |
| COC(=O)/C=C/c1ccc(OC(=O)CCN(C(=O)c2ccc3c(c2)nc(CNc2ccc(/C(N)=N\C(=O)OC(C)C)cc2)n3C)c2ccccn2)c(OC)c1 | 6.11 | – |
| CCCCCOC(=O)/N=C(/N)c1ccc(NCc2nc3cc(C(=O)N(CCC(=O)Oc4ccc(/C=C/C(=O)OC)cc4OC)c4ccccn4)ccc3n2C)cc1 | 6.69 | – |
| COC(=O)/C=C/c1ccc(OC(=O)CCN(C(=O)c2ccc3c(c2)nc(CNc2ccc(/C(N)=N\C(=O)OC(C)(C)C)cc2)n3C)c2ccccn2)c(OC)c1 | 6.22 | – |
| CCCCCCOC(=O)/N=C(/N)c1ccc(NCc2nc3cc(C(=O)N(CCC(=O)Oc4ccc(/C=C/C(=O)OC)cc4OC)c4ccccn4)ccc3n2C)cc1 | 6.54 | ED50 (Rattus norvegicus): 3.7 µmol/kg; pIC50 (Platelet [2]): 2.24 |
| CCOC(=O)/N=C(/N)c1ccc(NCc2nc3cc(C(=O)N(CCC(=O)Oc4ccc(/C=C/C(=O)OC)cc4OC)c4ccccn4)ccc3n2C)cc1 | 6.34 | – |
| COC(=O)/C=C/c1ccc(OC(=O)CCN(C(=O)c2ccc3c(c2)nc(CNc2ccc(/C(N)=N\C(=O)OCc4ccccc4)cc2)n3C)c2ccccn2)c(OC)c1 | 6.16 | – |
